A selection: hits, their analogues and other compounds. The true share with any hit is near 2.3%.
Mac1 fbg inh = inhibitors of CD11b/CD18 adhesion to fibrinogen, primary screen, K562 cells, luminescence. Integrin beta-2 (Homo sapiens) + Integrin alpha-M (Homo sapiens), P05107+P11215. ATPlite luminescence; Mn2+ added to activate the integrin. inhibition, % at 10 µM. 93,000 tested, 0.54% active;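 active = primary inhibition of 50% or more at 10 µM, then 40% or more on retest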
tolC growth inh = growth inhibitors of E. coli tolC mutant, primary screen, strain BW25113 ΔtolC::kan, 384-well. OD615. growth inhibition, % at 10 µM (by protocol). 65,000 tested, 2.2% active. AID 573, 2007;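 active = growth inhibition at or above a cutoff equal to the mean over every tested compound plus 3 SD, cut at about 60% in these data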;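 note: growth measured after 20 h incubation at 37 °C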
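Test system – E. coli BW25113 ΔtolC::kan, tolC deletion mutant strain · Detection – OD at 615 nm · Buffer or medium – LB with kanamycin 50 µg/mL · Times – 20 h compound exposure of bacteria at 37 °C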
Mac1 fbg enh = enhancers of CD11b/CD18 adhesion to fibrinogen, primary screen, K562 cells, luminescence. Integrin beta-2 (Homo sapiens) + Integrin alpha-M (Homo sapiens), P05107+P11215. ATPlite luminescence. activation, % at 10 µM. 93,000 tested, 0.07% active. AID 1499, 2009;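 active = 10 µM primary screen giving 50% or more activity, confirmed by 40% or more on retest at that dose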
Ecoli WT expand = growth inhibitors of wild-type E. coli, primary screen, strain BW25113, expanded library, OD600; OD600 absorbance; growth inhibition, % at 100 µM; 98,000 tested, 0.15% active;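 active = growth inhibition above about 50% at one test dose, limit read from the data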;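 note: growth measured after 20 h incubation at 37 °C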
Pyk2 oligo antag = antagonists of Pyk2 self-association, primary screen, Q293 cells, FERM NanoBiT luminescence, HTS | Protein-tyrosine kinase 2-beta (Homo sapiens), Q14289 | hits give low values | z-score (the deposit names both 25 µM and 10 µM) | 99,000 tested, 0.83% active;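 active = Z-score of -3 or lower, scaled per plate to the spread of control and sample wells; inactive = z-score above -3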;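 note: negative z-score means lost luminescence so less FERM oligomerization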
Starred values were filed as active, the others as inactive; x = no result given.

SMILES	Mac1 fbg inh	tolC growth inh	Mac1 fbg enh	Ecoli WT expand	Pyk2 oligo antag
COc1ccc(OC)c(S(=O)(=O)Nc2cc(OC)c(Cl)cc2OC)c1	-10	22	-2	6	1
CCOC(=O)C1=C(c2ccccc2)NC(SCC(=O)Nc2ccc(C)cc2)=C(C#N)C1c1ccco1 (stereo unspecified)	18	15	14	-13	-4.3*
COc1ccc(-n2nc(C(=O)c3cccs3)cc(-c3nc4ccccc4[nH]3)c2=N)cc1	x	x	x	x	-3.3*
CCOc1ccc2nc(NC(=O)CSc3nc4c(c(=O)n(C)c(=O)n4C)n3C(C)C)sc2c1	13	27	2	-23	-1.5
CC1CCCCN1CC(=O)Nc1sc2c(c1C#N)CCC2 (stereo unspecified)	4	-1	-2	0	-0.29
CC1COC(c2cccn2Cc2ccccc2Cl)=N1 (stereo unspecified)	x	-4	x	5	1.9
Cc1ccc(Cc2nnc3n(-c4cccc(C)c4)nc(C(=O)c4ccccc4)n3c2=O)cc1	x	x	x	x	-1.5
O=C(c1ccc2c(c1)N(Cc1ccccc1)CCS2)N1CCCCC1	0	x	1	-12	x
Cc1cc(NC(=O)CSc2n[nH]c(CC(C)C)n2)no1	5	-12	-4	5	-0.53
O=[N+]([O-])c1ccc(-c2nc(-c3cccs3)c(-c3cccs3)[nH]2)cc1	x	x	x	-7	-4.2*
COc1cc(CC(=O)NCc2ccccn2)cc(OC)c1OC	4	x	-4	-1	0.3
CCc1nnc(NC(=O)c2ccc(S(=O)(=O)N(CC)CC)cc2)s1	x	4	x	-14	x
COc1ccc(-c2nnc(NC(=O)c3ccccc3C)o2)cc1	x	100*	x	x	x
O=C(N/N=C/c1ccc(OCCCF)cc1)c1cc(OCC(F)(F)F)ccc1OCC(F)(F)F	5	x	3	-6	1.7
CCCCN(C)S(=O)(=O)c1ccc(C(=O)Nc2nnc(CSC)o2)cc1	-6	98*	-5	14	-0.65
COc1ccccc1-c1nnc(NC(=O)c2ccc(S(=O)(=O)N(C)Cc3ccccc3)cc2)o1	x	95*	x	-13	x
C=CCn1c2ccccc2c2nnc(SCCCn3c(=O)[nH]c4ccccc43)nc21	34	29	-2	-9	-3.9*
COC(=O)c1cc(Br)c(=O)n(Cc2ccc3c(c2)OCO3)c1	0	2	-5	8	0.21
N#C/C(=N\Nc1cccc(Cl)c1)C(=O)c1ccccc1	98*	x	-11	0	-1.2
Cc1cc(-c2nnc3n2N=C(c2ccc(-c4ccccc4)cc2)CS3)n[nH]1	-12	92*	-3	-4	-3.4*
Cc1ccccc1NC(=O)CSc1nc(N)c(C#N)c(-c2cccs2)c1C#N	-10	12	25	-2	-3.7*
COc1cc(NC(=O)c2cccc(COCC(F)(F)C(F)F)c2)cc(OC)c1OC	4	x	1	x	x
c1csc(CCNc2ncnc3sc4c(c23)CCC4)c1	86*	60	-6	-8	x
Nc1nc(N2CCOCC2)cc(=O)[nH]1	x	x	x	1	-0.28
CS(=O)(=O)N1CCN(c2c(Cl)cccc2[N+](=O)[O-])CC1	x	x	x	2	-0.55
SMILES	Mac1 fbg inh	tolC growth inh	Mac1 fbg enh	Ecoli WT expand	Pyk2 oligo antag
C(=C\c1ccccc1)/CSc1nnc(-c2ccccn2)n1Cc1ccco1	11	93*	-2	-12	-0.71
CCCCN(CCCC)S(=O)(=O)c1ccc(NC(=O)Cc2cccs2)cc1	73	x	2	-4	-3.2*
Cn1c(-c2ccccc2)cc2c3no[n+]([O-])c3ccc21	-6	95*	1	2	-1.1
O=C(NCCc1ccc2c(c1)OCCO2)c1ccc(F)cc1	8	x	-2	x	x
CCOc1ccccc1OCCCCCc1c(C)n[nH]c1C	47	42	-9	7	-0.28
O=C(Nc1ccc(N2CCN(C(=O)c3ccco3)CC2)c(Cl)c1)c1cccs1	-6	71*	-4	-17	-2.2

Source: PubChem BioAssay
